The values that follow come from ChEMBL document CHEMBL1121524, “Studies of hypolipidemic agents. 1. Synthesis and hypolipidemic activities of alkoxycinnamic acid derivatives” (1980).

SMILES strings stand for the structures.

The species entered for assay [1] is Rattus norvegicus. The assay is described as follows: Tested for the hypolipidemic activity, expressed as percent decrease in Triglyceride in rat, at dosage of 100 mg for 5 days by Ryan and Rasho method. The class given is functional. In short, it runs like this:
(§1)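 Male Sprague-Dawley rats, 4 weeks old, kept on CE-2 chow for at least 1 week, then grouped (generally five per group). Compound was mixed into CE-2 powder and fed ad libitum for the stated period; controls received plain CE-2 powder. Diet level is given as mg/100 g (mg%), about equal to mg/kg/day. Total serum triglyceride was measured by the Ryan and Rasho method and reported as percent depression versus control group mean. Significance was p < 0.05.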

The species entered for assay [2] is Rattus norvegicus. The assay is described as follows: Tested for the hypolipidemic activity, expressed as percent decrease in serum cholesterol in rat, at dosage of 100 mg for 5 days by Zak et al method. The class given is functional. In short, it runs like this:
(§2)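 Male Sprague-Dawley rats, 4 weeks old, kept on CE-2 chow for at least 1 week, then grouped (generally five per group). Compound was mixed into CE-2 powder and fed ad libitum for the stated period; controls received plain CE-2 powder. Diet level is given as mg/100 g (mg%), about equal to mg/kg/day. Total serum cholesterol was measured by the Zak et al. method and reported as percent depression versus control group mean. Significance was p < 0.05.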

For assay [3], the species on record is Rattus norvegicus. Nature of the assay: tested for the hypolipidemic activity, expressed as percent decrease in Triglyceride in rat, at dosage of 50 mg for 3 days by Ryan and Rasho method. The class given is functional. In short, it runs like this:
as §1

Assay [4] relates to Rattus norvegicus. Nature of the assay: In vivo hypolipidemic activity, expressed as percent decrease in Triglyceride in rat, at dosage of 100 mg for 7 days. The class given is functional. In short, it runs like this: as §1
The species named for assay [5] is Rattus norvegicus. Nature of the assay: Hypolipidemic activity, expressed as percent decrease in serum cholesterol in rat, at dosage of 100 mg for 7 days by Zak et al method. The class given is functional. In short, it runs like this:
as §2

Assay [6] relates to Rattus norvegicus. The assay is described as follows: In vivo hypolipidemic activity, expressed as percent decrease in serum cholesterol in rat, at dosage of 20 mg for 7 days. In kind it is functional. In short, it runs like this: as §2
The species named for assay [7] is Rattus norvegicus. The assay is described as follows: tested for the hypolipidemic activity, expressed as percent decrease in serum cholesterol in rat, at dosage of 10 mg for 7 days by Zak et al method. In kind it is functional. In short, it runs like this: as §2
Assay [8] is filed under the species Rattus norvegicus. Nature of the assay: tested for the hypolipidemic activity, expressed as percent decrease in serum cholesterol in rat, at dosage of 50 mg for 3 days by Zak et al method. The class given is functional. The method in brief: as §2
Assay [9] is filed under the species Rattus norvegicus. The assay is described as follows: tested for the hypolipidemic activity, expressed as percent decrease in Triglyceride in rat, at dosage of 10 mg for 7 days by Ryan and Rasho method. The class given is functional. The method in brief: as §1
In assay [10] the test system is Rattus norvegicus. The assay is described as follows: In vivo hypolipidemic activity, expressed as percent decrease in serum triglyceride in rat, at dosage of 20 mg for 7 days.
The species named for assay [11] is Rattus norvegicus. Nature of the assay: Tested for the hypolipidemic activity, expressed as percent decrease in Triglyceride in rat, at dosage of 30 mg for 7 days by Ryan and Rasho method. In kind it is functional. The method in brief: as §1
The species named for assay [12] is Rattus norvegicus. The assay is described as follows: Tested for the hypolipidemic activity, expressed as percent decrease in serum cholesterol in rat, at dosage of 30 mg for 7 days by Zak et al method. The class given is functional. In short, it runs like this: as §2
For assay [13], the species on record is Rattus norvegicus. Nature of the assay: tested for the hypolipidemic activity, expressed as percent decrease in Triglyceride in rat, at dosage of 75.8 mg for 7 days by Ryan and Rasho method. The class given is functional. In short, it runs like this: as §1
For assay [14], the species on record is Rattus norvegicus. The assay is described as follows: Tested for the hypolipidemic activity, expressed as percent decrease in serum cholesterol in rat, at dosage of 75.8 mg for 7 days by Zak et al method. In kind it is functional. In short, it runs like this: as §2
The species named for assay [15] is Rattus norvegicus. The assay is described as follows: Tested for the hypolipidemic activity, expressed as percent decrease in Triglyceride in rat, at dosage of 100 mg for 3 days by Ryan and Rasho method. In kind it is functional. In short, it runs like this: as §1
For assay [16], the species on record is Rattus norvegicus. The assay is described as follows: Tested for the hypolipidemic activity, expressed as percent decrease in serum cholesterol in rat, at dosage of 100 mg for 3 days by Zak et al method. The class given is functional. In short, it runs like this: as §2
The species entered for assay [17] is Rattus norvegicus. Nature of the assay: Hypolipidemic activity expressed as percentage decrease in triglyceride in rat, at dosage of 50 mg for 7 days. The class given is functional. In short, it runs like this: as §1
The species entered for assay [18] is Rattus norvegicus. The assay is described as follows: Tested for the hypolipidemic activity, expressed as percent decrease in serum cholesterol in rat, at dosage of 50 mg for 7 days. In kind it is functional. In short, it runs like this:
as §2

In assay [19] the test system is Rattus norvegicus. Nature of the assay: tested for the hypolipidemic activity, expressed as percent decrease in Triglyceride in rat, at dosage of 20 mg/kg 0 mg for 7 days by Ryan and Rasho method.
The species named for assay [20] is Rattus norvegicus. The assay is described as follows: Tested for the hypolipidemic activity, expressed as percent decrease in Triglyceride in rat, at dosage of mg for 7 days by Ryan and Rasho method. In kind it is functional. The method in brief:
as §1

The species entered for assay [21] is Rattus norvegicus. Nature of the assay: tested for the hypolipidemic activity, expressed as percent decrease in Triglyceride in rat, at dosage of 20 mg for 7 days by Ryan and Rasho method. In kind it is functional. In short, it runs like this: as §1
For assay [22], the species on record is Rattus norvegicus. Nature of the assay: Tested for the hypolipidemic activity, expressed as percent decrease in serum cholesterol in rat, at dosage of 20 mg for 7 days by Zak et al method. The class given is functional. The method in brief: as §2
The species named for assay [23] is Rattus norvegicus. Nature of the assay: Tested for the hypolipidemic activity, expressed as percent decrease in Triglyceride in rat, at dosage of 102 mg for 7 days by Ryan and Rasho method. The class given is functional. In short, it runs like this:
as §1

The species entered for assay [24] is Rattus norvegicus. The assay is described as follows: Tested for the hypolipidemic activity, expressed as percent decrease in serum cholesterol in rat, at dosage of 102 mg for 7 days by Zak et al method. The class given is functional. In short, it runs like this:
as §2

As for `C=C(C)C(=O)OCCOC(=O)/C=C/c1ccc(OCCCCCCC/C=C/CCCCCCCCC)cc1`, the Decrease in the assay filed under Rattus norvegicus [1] is 21%; in the assay listed under Rattus norvegicus [2], -13%.
As to `C=C(C)C(=O)OCCOC(=O)/C(C)=C/c1ccc(OCCCCCCCCCCCCCCCC)cc1`, the Decrease was determined as 27% in the assay filed under Rattus norvegicus [3]; 62% in the assay with Rattus norvegicus [4]; 35% in the assay filed under Rattus norvegicus [5]; 13% with Rattus norvegicus [6]; 3% in the assay listed under Rattus norvegicus [7]; 25% in the assay listed under Rattus norvegicus [8]. The Decrease was 10% in the assay filed under Rattus norvegicus [9] and 12% with Rattus norvegicus [10].
Take `C=CCOc1ccc(/C=C/C(=O)O)cc1`: the Decrease in the assay filed under Rattus norvegicus [11] is reported as -16%; in the assay listed under Rattus norvegicus [12] it was 0%.
For `CCCCCCCCCCCCCCCC(=O)OCC(O)COC(=O)/C(C)=C/c1ccc(OCCCCCCCCCCCCCC)cc1` (centres undefined), the Decrease is given as -19% in the assay listed under Rattus norvegicus [13] and 3% in the assay filed under Rattus norvegicus [14].
With `CCCCCCCCCCCCCCCCOc1ccc(/C=C(\C)C(=O)OCCCl)cc1`, the Decrease was 26% in the assay listed under Rattus norvegicus [3]; 48% in the assay filed under Rattus norvegicus [15]; 24% in the assay filed under Rattus norvegicus [16]; 20% with Rattus norvegicus [6]; 20% in the assay listed under Rattus norvegicus [8]; 5% in the assay on Rattus norvegicus [10].
As for `CCCCCCCCCCCCCCCCOc1ccc(/C=C/C(=O)OCCCl)cc1`, the Decrease in the assay filed under Rattus norvegicus [17] is listed as 43%; with Rattus norvegicus [6] it was 17%; in the assay filed under Rattus norvegicus [18], -4%; in the assay with Rattus norvegicus [19], 17%.
For `CCCCCCCCCCCCOc1ccc(/C=C(\C)C(=O)OCC(COC(=O)/C(C)=C/c2ccc(OCCCCCCCCCCCC)cc2)OC(=O)/C(C)=C/c2ccc(OCCCCCCCCCCCC)cc2)cc1` (centres undefined), the Decrease stood at 28% in the assay listed under Rattus norvegicus [20] and 2% in the assay listed under Rattus norvegicus [18].
For `CCCCCCCCCCCCOc1ccc(/C=C(\C)C(=O)O)cc1`, the Decrease is listed as 31% in the assay listed under Rattus norvegicus [17]; 32% in the assay filed under Rattus norvegicus [21]; 14% in the assay filed under Rattus norvegicus [7]; 13% in the assay listed under Rattus norvegicus [9]; 7% in the assay listed under Rattus norvegicus [22]; 17% in the assay listed under Rattus norvegicus [18].
In the case of `CCCCCCCCCCCCCCCC(=O)OCC(COC(=O)/C(C)=C/c1ccc(OCCCCCCCCCCCCCC)cc1)OC(=O)CCCCCCCCCCCCCCC` (centres undefined), the results for the Decrease in the assay listed under Rattus norvegicus [23] and in the assay listed under Rattus norvegicus [24] were 5% and 18%, respectively.
